The target of test [1] is T1, 5-hydroxytryptamine receptor 2C (Homo sapiens, UniProt P28335).
T1 sequence (P28335 whole entry): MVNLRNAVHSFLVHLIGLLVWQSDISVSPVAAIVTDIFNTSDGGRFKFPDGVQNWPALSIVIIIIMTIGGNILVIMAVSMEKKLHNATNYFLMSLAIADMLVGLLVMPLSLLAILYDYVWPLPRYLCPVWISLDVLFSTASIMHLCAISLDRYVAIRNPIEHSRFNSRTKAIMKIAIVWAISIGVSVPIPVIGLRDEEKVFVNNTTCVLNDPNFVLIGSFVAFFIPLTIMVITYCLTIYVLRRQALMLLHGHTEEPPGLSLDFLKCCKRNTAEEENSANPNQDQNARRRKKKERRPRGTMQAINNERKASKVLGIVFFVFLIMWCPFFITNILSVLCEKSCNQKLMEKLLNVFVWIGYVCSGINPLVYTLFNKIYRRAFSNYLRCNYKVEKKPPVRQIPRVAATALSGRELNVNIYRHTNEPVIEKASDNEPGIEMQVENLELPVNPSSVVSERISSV
As to the kind of experiment: Binding affinity using [3H]mesulergine as radioligand with receptor membranes isolated from a CHO-k cell line expressing the human 5-hydroxytryptamine 2C receptor. The essentials: (§1)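 Competition binding used human 5-HT2C CHO membranes. [125I]DOI labelled agonist sites and [3H]mesulergine labelled antagonist sites. IC50 came from nine-point concentration curves, each point in triplicate. Ki was calculated by Cheng-Prusoff: Ki = IC50/(1 + [radioligand]/Kd).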

The target of test [2] is T2, 5-hydroxytryptamine receptor 2C (Homo sapiens) (UniProt P28335).
T2 sequence (whole entry): T1 sequence (P28335 whole entry)
As to the kind of experiment: Inhibitory activity using [3H]mesulergine as radioligand with receptor membranes isolated from a CHO-k cell line expressing the human 5-hydroxytryptamine 2C receptor at a concentration of 1 uM. Type of test: cell-free.

Test [3] can be described thus: Emax values indicate relative efficacy compared to a maximally effective 5-HT2c (5-HT) concentration. Type of test: functional. The gist of the method: (§2)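 CHO cells stably expressing human 5-HT2C were labelled overnight with myo-[3H]inositol, washed, and preincubated 30 min in medium containing LiCl. Agonist was then added at 10^-10 to 10^-5 M for 30 min. [3H]IP was counted by liquid scintillation and expressed as % of the maximal 5-HT response. EC50 came from six-point curves in duplicate, fitted by a three-parameter logistic; Emax is relative to maximal 5-HT.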

Test [4] addresses T1, 5-hydroxytryptamine receptor 2C. As to the kind of experiment: Agonistic activity for 5-HT2c (5-HT2C) by measuring [3H]inositol monophosphate fromation in CHO cells in which the human 5-HT2C receptor subtype was stably expressed. Type of test: functional, cell-based. The gist of the method:
as §2

Test [5] has the same target. As to the kind of experiment: Binding affinity using [125I]DOI as radioligand with membranes isolated from a CHO-k cell line expressing the human 5-hydroxytryptamine 2C receptor. The gist of the method:
as §1

The test system of test [6] is Rattus norvegicus. As to the kind of experiment: Concentration required to decrease food intake in Sprague-Dawley rats when compound administered orally. The class given is functional. The settings on record: po. The gist of the method:
(§3)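 Male Sprague-Dawley rats were fasted 24 h, then given vehicle or test dose, ip or po. Powdered chow was returned and 2 h food intake was recorded. Each animal was fasted twice weekly (Monday, Thursday) and tested the following day. Groups were compared by one-way ANOVA with post hoc t-tests, and ED50 was calculated.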

Test [7] relates to Rattus norvegicus. As to the kind of experiment: Concentration required to decrease food intake in Sprague-Dawley rats when compound administered intraperitoneally. The class given is functional. The settings on record: ip. The essentials:
as §3

As usually defined, the Ki is a measure of affinity in units of concentration, obtained from inhibition or displacement. Turning to `O=C1Nc2cc(F)c(F)cc2N2CCNCC12` (centres undefined), in test [1], the Ki amounted to 1800 nM.
In general, inhibition refers to the relative decrease from the control value, in per cent. High values mean a response far below the control, low ones a response near the control. With `O=C1Nc2cc(NC(=O)C(F)(F)F)ccc2N2CCNCC12` (centres undefined), the inhibition in test [2] is 21%.
In general, Emax refers to the greatest response seen or fitted, relative to the assay's reference. For `O=C1Nc2cc(C(F)(F)F)c(Cl)cc2N2CCNC[C@H]12`, the Ki in test [1] turned out to be 160 nM. Moreover, the Emax in test [3] stood at 97%.
What is called EC50 is the midpoint of the concentration-response curve. Lower therefore signals a more potent agent. As for `Clc1cc2c(cc1Cl)N1CCNCC1CN2` (centres undefined), in test [1], the Ki was 18 nM. The molecule also came in with a half-maximal effective concentration (EC50) in test [4] of 7.6 nM. Besides, the Emax in test [3] was found to be 96%.
`O=C1Nc2cc(C(F)(F)F)c(Cl)cc2N2CCNC[C@@H]12`: in test [1], the affinity corresponds to a Ki of 3600 nM. Also, the Emax in test [3] is 85%.
For `O=C1Nc2ccc(Cl)c(Cl)c2N2CCNCC12` (centres undefined), the Ki in test [5] was determined as 1000 nM; in test [1], 1700 nM.
Regarding `O=C1Nc2cc(Cl)c(Cl)cc2N2CCNC[C@@H]12`, in test [1], the Ki came out at 285 nM. This molecule showed an Emax in test [3] of 88%.
Molecule `O=C1Nc2c(Cl)cc(Cl)cc2N2CCNCC12` (centres undefined) registered an inhibition constant Ki in test [1] of 368 nM.
In the case of `Clc1cc2c(cc1Cl)N1CCNC[C@H]1CN2`, the Ki stood at 8 nM in test [5] and 61 nM in test [1]. The same molecule registered an EC50 in test [4] of 45 nM. In test [3], this molecule registered an Emax of 82%.
With `CN1C(=O)C2CNCCN2c2ccccc21` (centres undefined), the inhibition in test [2] was found to be 9%.
On to `O=C1Nc2cccc(Cl)c2N2CCNCC12` (centres undefined), for which the inhibition in test [2] was found to be 8%.
On to `Clc1cc2c(cc1Cl)N1CCNC[C@@H]1CN2`, for which the Ki in test [5] stood at 7 nM; in test [1] it was 88 nM. In test [4], this molecule returned an EC50 of 49 nM. Moreover, in test [3], the Emax stood at 107%.
Consider `O=C1Nc2ccc(Cl)cc2N2CCNCC12` (centres undefined), for which, in test [2], the inhibition turned out to be 67%.
`O=C1Nc2ccccc2N2CCNC[C@@H]12` gave an inhibition in test [2] of 10%.
The same measure, in the same setting: the same measure for `COC(=O)c1ccc2c(c1)NC(=O)C1CNCCN21` (centres undefined): 1%; for `Cc1ccc2c(c1)N1CCNCC1C(=O)N2` (centres undefined): 0%; for `O=C1Nc2c(F)cccc2N2CCNCC12` (centres undefined): 48%.
On to `O=C1Nc2cc(Cl)c(Cl)cc2N2CCNCC12` (centres undefined), for which the Ki is 4 nM in test [5] and 58 nM in test [1]. In test [3], this molecule came in with an Emax of 110%.
Molecule `O=C1Nc2ccc(F)cc2N2CCNCC12` (centres undefined) showed an inhibition in test [2] of 26%.
As to `O=C1Nc2c(Cl)cccc2N2CCNCC12` (centres undefined), in test [2], the inhibition stood at 15%.
Still for that read-out and setting: with `O=C1Nc2ccccc2N2CCNCC12` (centres undefined) the figure was 25%.
For the molecule `CCCCN(CCCC)c1ccc2c(c1)NC(=O)C1CNCCN21` (centres undefined), the inhibition in test [2] is 7%.
On to `O=C1Nc2cc(C(F)(F)F)c(Cl)cc2N2CCNCC12` (centres undefined), for which the Ki in test [5] came out at 9 nM; in test [1], 84 nM. In addition, in test [4], the EC50 was 136 nM. This molecule also had an Emax in test [3] of 108%.
Take `c1ccc2c(c1)NCC1CNCCN21` (centres undefined): the inhibition in test [2] was determined as 22%.
In turn, `O=C1Nc2cc(F)ccc2N2CCNCC12` (centres undefined) displayed an inhibition in test [2] of 7%.
Still for that read-out and setting: the same measure for `O=C1Nc2cc(C(F)(F)F)ccc2N2CCNCC12` (centres undefined): 46%; for `Nc1ccc2c(c1)NC(=O)C1CNCCN21` (centres undefined): 0%.
Molecule `O=C1Nc2cc(Cl)ccc2N2CCNCC12` (centres undefined) had an inhibition in test [2] of 33%.
As for `O=C(c1ccccc1)c1ccc2c(c1)NC(=O)C1CNCCN21` (centres undefined), the Ki in test [5] was determined as 2150 nM; in test [1], 9200 nM.
Turning to `O=C1Nc2ccc(O)cc2N2CCNCC12` (centres undefined), in test [2], the inhibition was found to be 24%.
For the molecule `FC(F)(F)c1cc2c(cc1Cl)N1CCNC[C@@H]1CN2`, the Ki in test [5] came to 17 nM; in test [1] it was 92 nM. In test [4], this molecule had an EC50 of 19 nM. For the same molecule, in test [3], the Emax worked out at 76%.
For the molecule `NC(=O)c1ccc2c(c1)NC(=O)C1CNCCN21` (centres undefined), the inhibition in test [2] was determined as 5%.
With `O=C1Nc2ccc(Cl)cc2N2CCNC[C@H]12`, the Ki in test [5] was 34 nM; in test [1] it was 238 nM. The same molecule had an EC50 in test [4] of 86 nM. Besides, the Emax in test [3] is 95%.
`O=C1Nc2ccccc2N2CCNC[C@H]12` returned an inhibition in test [2] of 47%.
As usually defined, the ED50 is the dose at which the effect has come halfway, by size or by number of responders. The low end stands for greater potency, the high end for weaker potency. Take `O=C1Nc2cc(Cl)c(Cl)cc2N2CCNC[C@H]12`: the Ki in test [5] worked out at 3 nM; in test [1], 32 nM. The ED50 with Rattus norvegicus [6] came out at 10 mg/kg; with Rattus norvegicus [7], 2 mg/kg. Further, in test [3], the Emax amounted to 112%.
Take `COc1ccc2c(c1)N1CCNCC1C(=O)N2` (centres undefined): the inhibition in test [2] is 36%.

Values taken from ChEMBL document CHEMBL1133296, “Synthesis and 5-hydroxytryptamine (5-HT) activity of 2,3,4,4a-tetrahydro-1H-pyrazino[1,2-a]quinoxalin-5-(6H)ones and 2,3,4,4a,5,6-hexahydro-1H-pyrazino[1,2-a]quinoxalines” (Bioorg Med Chem Lett, 2000).
